ChEMBL document CHEMBL1765057, “Pyrazolo[4,3-d]pyrimidine bioisostere of roscovitine: evaluation of a novel selective inhibitor of cyclin-dependent kinases with antiproliferative activity” (J Med Chem, 2011)
The source made the active and inactive calls. No cut-off for these calls is given here.

What was measured:
MCF7 [1] = assay: Cytotoxicity against human MCF7 cells after 72 hrs by fluoroskan ascent microplate reader analysis; format: functional, cell-based; conditions: MCF7, 72 h
Procedure, shortened: (§1)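 Cells were grown in DMEM with 10% FCS and 4 mM glutamine at 37 °C under CO2, then plated at densities suited to each line. Compounds were added as 3-fold dilutions in triplicate for 72 h.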

HBL-100 = assay: Cytotoxicity against human HBL100 cells after 72 hrs by fluoroskan ascent microplate reader analysis; format: functional, cell-based; conditions: HBL-100, 72 h; procedure, shortened: as §1
HT-29 = assay: Cytotoxicity against human HT-29 cells after 72 hrs by fluoroskan ascent microplate reader analysis; format: functional, cell-based; conditions: HT-29, 72 h; procedure, shortened: as §1
U-266 = assay: Cytotoxicity against human U266 cells after 72 hrs by fluoroskan ascent microplate reader analysis; format: functional, cell-based; conditions: U-266, 72 h; procedure, shortened: as §1
K562 = assay: Cytotoxicity against human K562 cells after 72 hrs by fluoroskan ascent microplate reader analysis; format: functional, cell-based; conditions: K562, 72 h; procedure, shortened: as §1
G-361 = assay: Cytotoxicity against human G361 cells after 72 hrs by fluoroskan ascent microplate reader analysis; format: functional, cell-based; conditions: G-361, 72 h; procedure, shortened: as §1
HeLa = assay: Cytotoxicity against human HeLa cells after 72 hrs by fluoroskan ascent microplate reader analysis; format: functional, cell-based; procedure, shortened: as §1
A549 = assay: Cytotoxicity against human A549 cells after 72 hrs by fluoroskan ascent microplate reader analysis; format: functional, cell-based; conditions: A549, 72 h; procedure, shortened: as §1
[2] = target: Cyclin-dependent kinase 7/ cyclin H (Homo sapiens) (UniProt P51946+P50613); assay: Inhibition of human recombinant CDK7/cyclin H/MAT1 at 10 uM; format: protein-complex assay
[3] = target: Glycogen synthase kinase-3 alpha (Homo sapiens) (UniProt P49840); assay: Inhibition of human recombinant GSK3A at 10 uM
Glycogen synthase kinase-3 alpha (Homo sapiens), sequence (P49840 2-483 limits assumed): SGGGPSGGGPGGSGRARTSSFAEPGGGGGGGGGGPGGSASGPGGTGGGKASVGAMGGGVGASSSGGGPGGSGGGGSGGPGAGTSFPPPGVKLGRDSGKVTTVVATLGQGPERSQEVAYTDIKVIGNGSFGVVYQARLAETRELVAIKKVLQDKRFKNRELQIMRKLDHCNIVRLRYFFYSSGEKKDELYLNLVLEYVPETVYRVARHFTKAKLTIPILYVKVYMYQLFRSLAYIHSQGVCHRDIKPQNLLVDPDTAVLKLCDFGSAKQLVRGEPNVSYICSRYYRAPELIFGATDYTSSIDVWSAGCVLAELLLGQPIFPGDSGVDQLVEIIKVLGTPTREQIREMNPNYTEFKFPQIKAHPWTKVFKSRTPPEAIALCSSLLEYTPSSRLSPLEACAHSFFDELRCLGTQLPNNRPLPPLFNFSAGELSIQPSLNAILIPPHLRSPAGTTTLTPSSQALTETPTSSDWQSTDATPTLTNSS

[4] = target: MAP kinase-activated protein kinase 5 (Homo sapiens) (UniProt Q8IW41); assay: Inhibition of human recombinant PRAK at 10 uM
MAP kinase-activated protein kinase 5 (Homo sapiens), sequence (Q8IW41 whole entry): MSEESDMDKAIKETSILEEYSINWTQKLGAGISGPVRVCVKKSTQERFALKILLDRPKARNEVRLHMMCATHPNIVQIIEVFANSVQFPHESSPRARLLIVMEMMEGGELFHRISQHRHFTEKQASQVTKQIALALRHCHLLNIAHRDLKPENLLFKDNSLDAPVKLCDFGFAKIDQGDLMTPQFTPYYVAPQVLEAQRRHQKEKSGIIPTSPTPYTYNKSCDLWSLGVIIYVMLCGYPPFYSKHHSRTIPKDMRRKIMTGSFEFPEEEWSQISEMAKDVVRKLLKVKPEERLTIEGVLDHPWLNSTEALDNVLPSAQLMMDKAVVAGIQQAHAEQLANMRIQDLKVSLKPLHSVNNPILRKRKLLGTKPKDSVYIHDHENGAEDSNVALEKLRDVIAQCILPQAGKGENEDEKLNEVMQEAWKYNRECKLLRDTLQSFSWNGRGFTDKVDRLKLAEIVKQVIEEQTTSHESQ

[5] = target: Ribosomal protein S6 kinase alpha-5 (Homo sapiens) (UniProt O75582); assay: Inhibition of human recombinant MSK1 at 10 uM
Ribosomal protein S6 kinase alpha-5 (Homo sapiens), sequence (O75582 whole entry, looked up): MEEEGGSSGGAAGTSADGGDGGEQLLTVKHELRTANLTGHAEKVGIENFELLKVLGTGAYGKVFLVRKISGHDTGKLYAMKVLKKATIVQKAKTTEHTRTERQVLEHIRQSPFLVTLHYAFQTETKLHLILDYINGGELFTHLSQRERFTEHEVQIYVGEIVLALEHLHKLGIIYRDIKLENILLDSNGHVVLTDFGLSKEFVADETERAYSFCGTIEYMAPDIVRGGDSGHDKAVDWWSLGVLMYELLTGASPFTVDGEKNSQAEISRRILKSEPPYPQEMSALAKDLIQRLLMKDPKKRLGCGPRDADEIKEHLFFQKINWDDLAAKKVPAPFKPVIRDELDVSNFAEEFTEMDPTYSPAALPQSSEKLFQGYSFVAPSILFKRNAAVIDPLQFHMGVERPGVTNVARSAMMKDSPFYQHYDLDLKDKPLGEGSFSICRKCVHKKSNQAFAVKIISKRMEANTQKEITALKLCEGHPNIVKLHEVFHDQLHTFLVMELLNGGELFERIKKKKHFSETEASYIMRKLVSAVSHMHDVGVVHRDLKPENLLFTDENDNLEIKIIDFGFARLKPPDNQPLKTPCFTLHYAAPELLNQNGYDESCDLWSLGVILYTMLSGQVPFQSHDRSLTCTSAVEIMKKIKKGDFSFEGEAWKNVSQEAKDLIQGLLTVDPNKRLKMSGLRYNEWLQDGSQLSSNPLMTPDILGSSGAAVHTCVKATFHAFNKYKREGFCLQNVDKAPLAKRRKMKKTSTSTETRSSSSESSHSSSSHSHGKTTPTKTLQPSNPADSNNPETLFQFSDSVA

[6] = target: T1, Retinoblastoma-associated protein (Homo sapiens) (UniProt P06400); assay: Inhibition of retinoblastoma protein in human MCF7 cells assessed as reduction of cyclin D1 level at 2.5 to 40 uM after 24 hrs by immunoblotting; format: cell-based
T1 sequence (whole entry): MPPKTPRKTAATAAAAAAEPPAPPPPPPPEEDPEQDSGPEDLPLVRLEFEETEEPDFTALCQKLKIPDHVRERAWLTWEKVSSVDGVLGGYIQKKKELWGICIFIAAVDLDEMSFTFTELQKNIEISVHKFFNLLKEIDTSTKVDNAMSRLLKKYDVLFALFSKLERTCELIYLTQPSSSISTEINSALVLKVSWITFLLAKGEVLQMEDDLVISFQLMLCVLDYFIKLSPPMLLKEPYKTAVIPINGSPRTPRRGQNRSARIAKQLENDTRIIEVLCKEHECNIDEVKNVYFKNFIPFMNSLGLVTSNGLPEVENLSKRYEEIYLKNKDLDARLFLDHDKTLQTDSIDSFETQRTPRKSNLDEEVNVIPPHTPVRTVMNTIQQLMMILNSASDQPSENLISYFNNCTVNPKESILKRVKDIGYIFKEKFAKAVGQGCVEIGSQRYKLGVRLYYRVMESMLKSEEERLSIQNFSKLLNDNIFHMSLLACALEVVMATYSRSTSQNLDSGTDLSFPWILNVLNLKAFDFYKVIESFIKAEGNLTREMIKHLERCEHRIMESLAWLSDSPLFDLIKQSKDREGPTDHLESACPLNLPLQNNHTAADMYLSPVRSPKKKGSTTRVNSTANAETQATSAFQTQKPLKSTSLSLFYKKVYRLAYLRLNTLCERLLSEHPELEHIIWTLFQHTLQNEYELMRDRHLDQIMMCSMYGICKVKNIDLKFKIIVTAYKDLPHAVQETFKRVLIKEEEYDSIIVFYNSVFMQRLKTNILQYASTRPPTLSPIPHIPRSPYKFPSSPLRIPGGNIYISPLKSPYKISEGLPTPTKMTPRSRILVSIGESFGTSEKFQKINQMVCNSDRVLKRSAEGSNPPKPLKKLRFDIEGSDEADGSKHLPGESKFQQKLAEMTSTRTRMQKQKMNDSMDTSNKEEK
Procedure, shortened: (§2)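 Asynchronous, exponentially growing MCF-7 cells were exposed 24 h to a range of concentrations. Total lysates were made in Laemmli buffer, run on SDS-PAGE and blotted to nitrocellulose. Membranes were probed overnight at 4 °C with specific or phosphospecific antibodies (pRb S249/T252, S780, S795, S807/811), with tubulin as loading control and ECL detection.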

[7] = target: T1, Retinoblastoma-associated protein (Homo sapiens); assay: Inhibition of retinoblastoma protein in human MCF7 cells assessed as reduction of CDK1 level at 2.5 to 40 uM after 24 hrs by immunoblotting; format: cell-based; procedure, shortened: as §2
[8] = target: T1, Retinoblastoma-associated protein (Homo sapiens); assay: Inhibition of retinoblastoma protein in human MCF7 cells assessed as reduction of CDK6 level at 2.5 to 40 uM after 24 hrs by immunoblotting; format: cell-based; procedure, shortened: as §2
[9] = target: T1, Retinoblastoma-associated protein (Homo sapiens); assay: Inhibition of retinoblastoma protein in human MCF7 cells assessed as reduction of cyclin A level at 2.5 to 40 uM after 24 hrs by immunoblotting; format: cell-based; procedure, shortened: as §2
MCF7 [10] = assay: Cell cycle arrest in human MCF7 cells assessed as accumulation at G1 phase after 24 hrs using propidium iodide and BrdU staining by flow cytometry; format: functional, cell-based
Procedure, shortened: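 Subconfluent cells treated 24 h at varying concentrations, pulsed with 10 μM BrdU for 30 min at 37 °C, then trypsinized, fixed in ice-cold 70% ethanol and DNA denatured in 2 M HCl. After staining with fluorescein anti-BrdU (1:50), propidium iodide (0.1 mg/mL) and RNase A (0.5 mg/mL), cells were read by flow cytometry with a 488 nm laser.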

MCF7 [11] = assay: Cell cycle arrest in human MCF7 cells assessed as accumulation at sub-G1 phase after 24 hrs using propidium iodide and BrdU staining by flow cytometry; format: functional, cell-based
Procedure, shortened: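 Subconfluent MCF-7 cells were treated for 24 h at a range of concentrations. They were pulse-labelled with 10 μM BrdU for 30 min at 37 °C, then trypsinized and fixed in ice-cold 70% ethanol. DNA was denatured in 2 M HCl and neutralized with borate. Cells were stained with fluorescein anti-BrdU and with propidium iodide plus RNase A, then analysed by flow cytometry at 488 nm.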

RPMI-8226 [12] = assay: Cell cycle arrest in human RPMI8226 cells assessed as accumulation at sub-G1 phase after 24 hrs using propidium iodide and BrdU staining by flow cytometry; format: functional, cell-based
Procedure, shortened: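 Asynchronously growing RPMI-8226 multiple myeloma cells were exposed for 24 h. Cells were double-stained with propidium iodide and BrdU and analysed by flow cytometry for G1, S, G2/M and BrdU-positive fractions. The subG1 population was taken as indicative of apoptosis.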

MCF7 [13] = assay: Induction of apoptosis in human MCF7 cells at 10 uM after 24 hrs; format: functional, cell-based
RPMI-8226 [14] = assay: Induction of apoptosis in human RPMI8226 cells assessed as cleaved fragmentation of caspase3 after 24 hrs by immunoblot analysis; format: functional, cell-based
Procedure, shortened: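 RPMI-8226 cells were treated continuously for 24 h, and total lysates were made in Laemmli buffer, run on SDS-PAGE and blotted to nitrocellulose. Loading was checked with Ponceau-S. Membranes were blocked in milk or BSA, probed overnight at 4 °C with antibodies to PARP, caspase-3 and Mcl-1, then peroxidase secondary (1:2000), with ECL detection.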

CC[C@H](CO)Nc1nc(NCc2ccccc2)c2[nH]nc(C(C)C)c2n1 was tested, and the IC50 (MCF7 [1]) was 7.5 µM, the IC50 (HBL-100) was 11.3 µM and the IC50 (HT-29) was 6.6 µM. The IC50 (U-266) was 4.9 µM, the IC50 (K562) was 7.7 µM and the IC50 (G-361) was 4.8 µM. It also gave an IC50 (HeLa) of 6.9 µM, an IC50 (A549) of 7.1 µM and an inhibition [2] of 96%. For the same compound, the inhibition [3] was 32%, the inhibition [4] was 30% and the inhibition [5] was 39%. For the same compound, the inhibition [6] was “Active”, the inhibition [7] was “inactive” and the inhibition [8] was “inactive”. The inhibition [9] was “inactive”, the Activity (MCF7 [10]) was “inactive” and the Activity (MCF7 [11]) was “Active”. For the same compound, the Activity (RPMI-8226 [12]) was “Active”, the Activity (MCF7 [13]) was “Active” and the Activity (RPMI-8226 [14]) was “Active”.
